In PMC12707241 (RSC Chemical Biology, 2025):
Read-outs that look alike come from different tables or passages of the source.

Legend:
[1] = tested on: SIRT5; conditions: cited from earlier work
[2] = tested on: SIRT5; conditions: cited from earlier work; remark: listed apart in the source
[3] = tested on: HEK293 cells; assay: Intracellular NAD+ level, HEK293 cells; format: cell-based, human; conditions: HEK293, 1 mM, 6 h
Outline: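 HEK293 cells (DMEM, 10% FBS, 37 °C, 5% CO2) incubated with 1 mM NR or NARH for 6 h. Harvested, counted by hemocytometer, pelleted, and extracted in ice-cold 7% perchloric acid (three vortex/ice-sonication cycles). NAD+ measured by enzymatic cycling assay. Three independent experiments ± SD; Student's t-test.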

[4] = physiological NAM concentrations

Row | Compound | effect on desuccinylase activity of SIRT5 [1, 4] | effect on deacetylase activity of SIRT5 [2, 4] | intracellular NAD+ content [3] | effect on desuccinylase activity of SIRT5 [1] | effect on deacetylase activity of SIRT5 [2]
1 | NC(=O)c1cccnc1 [NAM, nicotinamide] | potently inhibit | negligible changes |  |  | 
2 | NC(=O)c1ccc[n+]([C@@H]2O[C@H](CO)[C@@H](O)[C@H]2O)c1 [NR, nicotinamide riboside] |  |  | nearly two-fold increase | negligible changes | selectively activates
